This passage reports PFA, ED50 and IC50 results from ChEMBL document CHEMBL1124311, “Synthesis and antiallergy activity of 4-(diarylhydroxymethyl)-1-[3-(aryloxy)propyl]piperidines and structurally related compounds” (J Med Chem, 1989).

In test [1] the test system is Rattus norvegicus. Briefly: Oral antiallergy activity in the passive foot anaphylaxis (PFA) model of rat, at a dose of 1.0 (mg/kg);not significantly different from negative control group. The format is functional, organism-based.
Test [2] relates to Rattus norvegicus. The test is described as follows: Oral antiallergy activity in the passive foot anaphylaxis (PFA) model of rat, at a dose of 10 (mg/kg); Activity greater than positive control group. The test is classed as functional, organism-based.
The test system of test [3] is Rattus norvegicus. Briefly: Oral antiallergy activity in the passive foot anaphylaxis (PFA) model of rat, at a dose of 3.16 (mg/kg); Activity between positive and negative control groups. The format is functional, organism-based.
Test [4] relates to Rattus norvegicus. The test is described as follows: Oral antiallergy activity in the passive foot anaphylaxis (PFA) model of rat, at a dose of 1.0 (mg/kg); not significantly different from negative control group. The format is functional, organism-based.
Test [5] deals with Rattus norvegicus. The test is described as follows: Oral antiallergy activity in the passive foot anaphylaxis (PFA) model of rat, at a dose of 10 (mg/kg); Activity equal to positive control group. The format is functional, organism-based.
The species named for test [6] is Rattus norvegicus. The test is described as follows: Oral antiallergy activity in the passive foot anaphylaxis (PFA) model of rat, at a dose of 3.16; Activity equal to positive control group. The test is classed as functional, organism-based.
Test [7] is filed under the species Cavia porcellus. Briefly: Oal antiallergy activity in the guinea pig anaphylaxis (GPA) model, at a pretreatment time of 24 h. The test is classed as functional. Conditions: read-out: PD50. Summed up:
(§1)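 Fasted, sensitized Dunkin-Hartley guinea pigs, randomized into control (N = 8) and test (N = 4) groups, dosed by gavage at 10 mL/kg in 0.5% Tween 80 in water; theophylline 100 mg/kg po as reference. At the stated pretreatment time, each animal was exposed to aerosolized 1% (w/v) egg albumin at 10 L air/min for up to 5 min. Protection meant no collapse within 5 min. PD50 was calculated by Litchfield–Wilcoxon.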

For test [8], the species on record is Cavia porcellus. The test is described as follows: Oal antiallergy activity in the guinea pig anaphylaxis (GPA) model of, at a pretreatment time of 5 h. The format is functional. Particulars: read-out: PD50. Summed up: as §1
The target in the next test is Histamine H1 receptor (Cavia porcellus, UniProt P31389). Briefly: Inhibitory activity against Tritiated [3H]- mepyramine binding to Histamine H1 receptor in guinea pig cerebral cortex. The test is classed as tissue-based. Summed up: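 Guinea pig (Dunkin-Hartley) cerebral cortex homogenised in cold 50 mM Na-K phosphate pH 7.5, washed by repeated 48000g spins, membranes resuspended at 30 mL buffer/g wet tissue. Incubated with 1.5 nM (final) [3H]mepyramine for 20 min at 25 °C. Stopped by cold-buffer washing and GF/B filtration, then scintillation counting. Six concentrations (1e-5 to 1e-10 M) in triplicate. IC50 from regression of logit % control binding vs log concentration.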
Sequence of Histamine H1 receptor (P31389 whole entry): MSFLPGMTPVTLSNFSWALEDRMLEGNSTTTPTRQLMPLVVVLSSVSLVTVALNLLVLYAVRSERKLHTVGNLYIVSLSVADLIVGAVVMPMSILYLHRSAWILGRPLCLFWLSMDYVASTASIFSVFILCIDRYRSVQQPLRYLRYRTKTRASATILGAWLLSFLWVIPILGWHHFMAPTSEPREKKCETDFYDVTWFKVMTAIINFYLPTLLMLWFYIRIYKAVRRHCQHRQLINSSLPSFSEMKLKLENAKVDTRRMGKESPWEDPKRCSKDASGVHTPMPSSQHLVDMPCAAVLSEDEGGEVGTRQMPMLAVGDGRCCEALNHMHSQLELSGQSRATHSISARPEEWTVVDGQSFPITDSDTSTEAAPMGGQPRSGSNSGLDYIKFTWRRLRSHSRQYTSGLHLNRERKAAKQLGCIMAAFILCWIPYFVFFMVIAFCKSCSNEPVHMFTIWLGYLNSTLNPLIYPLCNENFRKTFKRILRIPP

The subject of test [9] is Rattus norvegicus. Briefly: Oral antiallergy activity in the passive foot anaphylaxis (PFA) model of rat, at a dose of 3.16 (mg/kg); - indicates not significantly different from negative control group. The format is functional, organism-based.
In test [10] the test system is Rattus norvegicus. Briefly: Oral antiallergy activity in the passive foot anaphylaxis (PFA) model of rat, at a dose of 0.5 (mg/kg); Activity between positive and negative control groups. The test is classed as functional, organism-based.
Test [11] deals with Rattus norvegicus. The test is described as follows: Oral antiallergy activity in the passive foot anaphylaxis (PFA) model of rat, at a dose of 1.0 (mg/kg). The test is classed as functional, organism-based.
For test [12], the species on record is Cavia porcellus. Briefly: Oral antiallergy activity in the guinea pig anaphylaxis (GPA) model, at a pretreatment time of 1 h. The test is classed as functional. Conditions: read-out: PD50. A digest of the protocol:
as §1

Test [13] is filed under the species Cavia porcellus. The test is described as follows: Oral antiallergy activity in the guinea pig anaphylaxis (GPA) model of, at a pretreatment time of 6 h. The test is classed as functional. Particulars: read-out: PD50. Summed up:
as §1

Test [14] deals with Rattus norvegicus. The test is described as follows: Oral antiallergy activity in the passive foot anaphylaxis (PFA) model of rat, at a dose of 10 (mg/kg); not significantly different from negative control group. The test is classed as functional, organism-based.
For test [15], the system named is Rattus norvegicus. The test is described as follows: Oral antiallergy activity in the passive foot anaphylaxis (PFA) model of rat, at a dose of 10 (mg/kg); Not significantly different from negative control group. The format is functional, organism-based.

pIC50: −log10 of the molar value. Active and inactive are the calls of the source. The rule behind the calls is not given here.

Take `CS(=O)(=O)Nc1ccc(OCCCN2CCC(C(O)(c3ccc(F)cc3)c3ccc(F)cc3)CC2)cc1`: the PFA entry in the test with Rattus norvegicus [1] was “Activity between positive and negative control groups”; with Rattus norvegicus [2] it was “Activity between positive and negative control groups”; with Rattus norvegicus [3], “Activity between positive and negative control groups”.
With `Cc1ccc(OCCCN2CCC(C(O)(c3ccc(F)cc3)c3ccc(F)cc3)CC2)cc1`, the PFA result with Rattus norvegicus [4], with Rattus norvegicus [5] and in the test listed under Rattus norvegicus [6] was “Activity equal to positive control group” each time.
In the case of `O=c1[nH]c2ccccc2n1CCCN1CCN(C(c2ccccc2)c2ccccc2)CC1` [OXATOMIDE], the figures for the ED50 in the test filed under Cavia porcellus [7] and in the test filed under Cavia porcellus [8] were 10 mg/kg and 1 mg/kg, respectively. Besides, the pIC50 (usually −log10 of the IC50, conventionally taken in molar units) on Histamine H1 receptor is 8.05.
As for `OC(c1ccc(F)cc1)(c1ccc(F)cc1)C1CCN(CCCCc2ccccc2)CC1`, the PFA entry in the test with Rattus norvegicus [9] was “Not significantly different from negative control group”.
For `O=C(O)c1ccc(OCCCN2CCC(C(O)(c3ccc(F)cc3)c3ccc(F)cc3)CC2)cc1`, the PFA result is “Activity between positive and negative control groups” in the test on Rattus norvegicus [10]; “Activity between positive and negative control groups” with Rattus norvegicus [3]; “Activity between positive and negative control groups” in the test with Rattus norvegicus [11].
Take `CC(C)(C)c1ccc(C(O)CCCN2CCC(C(O)(c3ccccc3)c3ccccc3)CC2)cc1` (configuration not stated) [TERFENADINE]: the ED50 in the test filed under Cavia porcellus [12] was determined as 1 mg/kg; in the test listed under Cavia porcellus [13], 3.2 mg/kg. In addition, in the test on Rattus norvegicus [14], the PFA result is “inactive”.
As to `COc1cc(C(C)=O)ccc1OCCCN1CCC(C(O)c2ccccc2)CC1` (configuration not stated), in the test with Rattus norvegicus [15], the PFA result is “Not significantly different from negative control group”.
